Reference: ChEMBL document CHEMBL3272077, “11,12-Secoprostaglandins. 2. N-acyl-N-alkyl-7-aminoheptanoic acids” (1977)

Tests used:
Mus musculus [1] = species: Mus musculus; test: Stimulation of prostanoid receptor-mediated cAMP accumulation in Charles River CD-1 mouse ovary at 100 ug/ml after 30 mins relative to control; assay type: tissue-based; conditions: Female gonad
Outline: (§1)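 Mouse ovaries incubated 1 h at 37 °C with shaking to build an intracellular ATP-14C pool. Then 0.2 ml 0.05 M theophylline in 0.15 M NaCl and test compound in Me2SO were added, followed by 30 min at 37 °C. Stopped with 10% trichloroacetic acid and homogenized. cAMP-14C was isolated from the supernatant ending with paper chromatography. Result is fold increase, treated over untreated ovaries.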

Mus musculus [2] = species: Mus musculus; test: Stimulation of prostanoid receptor-mediated cAMP accumulation in Charles River CD-1 mouse ovary at 10 ug/ml after 30 mins relative to control; assay type: tissue-based; conditions: Female gonad; outline: as §1
Mus musculus [3] = species: Mus musculus; test: Stimulation of prostanoid receptor-mediated cAMP accumulation in Charles River CD-1 mouse ovary at 25 ug/ml after 30 mins relative to control; assay type: tissue-based; conditions: Female gonad; outline: as §1
Mus musculus [4] = species: Mus musculus; test: Stimulation of prostanoid receptor-mediated cAMP accumulation in Charles River CD-1 mouse ovary at 1 ug/ml after 30 mins relative to control; assay type: tissue-based; conditions: Female gonad; outline: as §1
Mus musculus [5] = species: Mus musculus; test: Stimulation of prostanoid receptor-mediated cAMP accumulation in Charles River CD-1 mouse ovary at 0.1 ug/ml after 30 mins relative to control; assay type: tissue-based; conditions: Female gonad; outline: as §1
Mus musculus [6] = species: Mus musculus; test: Stimulation of prostanoid receptor-mediated cAMP accumulation in Charles River CD-1 mouse ovary at 0.05 ug/ml after 30 mins relative to control; assay type: tissue-based; conditions: Female gonad; outline: as §1
Canis familiaris = test: Increase in renal blood flow in anesthetized dog at 0.25 mg/kg/min infused into thoracic aorta (reference value: 188 ml/min); assay type: functional, Canis lupus familiaris

Row | SMILES | fold change (FC) (Mus musculus [1]) | fold change (FC) (Mus musculus [2]) | fold change (FC) (Mus musculus [3]) | fold change (FC) (Mus musculus [4]) | fold change (FC) (Mus musculus [5]) | fold change (FC) (Mus musculus [6]) | Activity (Canis familiaris) [mL/min]
1 | CCCCCC(O)CCCN(C#N)CCCCCCC(=O)O (stereo not drawn) | 31 | 4 | 18 | – | – | – | –
2 | CCCCCC(O)/C=C/CN(CCCCCCC(=O)O)C(N)=O (stereo not drawn) | 26 | 14 | 19 | – | – | – | –
3 | CCCCCC(O)CCCN(CCCCCCC(=O)O)C(N)=S (stereo not drawn) | 26 | 4 | 16 | – | – | – | –
4 | CCCCCCCCC(c1ccccc1)N(CCCCCCC(=O)O)C(C)=O (stereo not drawn) | 1 | – | 1 | – | – | – | –
5 | CCCCC[C@H](O)/C=C/[C@H]1[C@H](O)CC(=O)[C@@H]1CCCCCCC(=O)O | – | – | – | 54 | 25 | 29 | –
6 | CCCCCC(O)CCCN(CCCCCCC(=O)[O-])C(N)=O.[Na+] (stereo not drawn) | 40 | 23 | 43 | 2 | – | – | 258
7 | CCCCCC(O)CCCC(CCCCCCC(=O)O)C(C)=O (stereo not drawn) | 23 | 11 | 14 | 2 | – | – | –
8 | CCCCC[C@H](O)CC[C@H]1CCC(=O)[C@@H]1CCCCCCC(=O)O | – | 25 | 26 | 10 | – | – | –
9 | CCCCCC(C)(O)CCCN(CCCCCCC(=O)O)C(N)=O (stereo not drawn) | 22 | 3 | 8 | – | – | – | –

Second part, led by results:

Row | fold change (FC) (Mus musculus [1]) | fold change (FC) (Mus musculus [2]) | fold change (FC) (Mus musculus [3]) | fold change (FC) (Mus musculus [4]) | fold change (FC) (Mus musculus [5]) | fold change (FC) (Mus musculus [6]) | SMILES | Activity (Canis familiaris) [mL/min]
10 | 25 | 15 | 16 | – | – | – | CCCCCCCCCN(CCCCCCC(=O)O)C(N)=O | –
11 | 11 | 2 | 7 | – | – | – | C=CC(=O)N(CCCCCCCCC)CCCCCCC(=O)O | –
12 | 4 | – | 3 | – | – | – | CCCCCCCCC(C)N(CCCCCCC(=O)O)C(C)=O (stereo not drawn) | –
13 | 17 | 10 | 17 | – | – | – | CCCCCC(O)CCCN(CCCCCCC(=O)O)C(C)=O (stereo not drawn) | –
14 | 17 | 9 | 16 | – | – | – | CCCCCCCCC(C)N(CCCCCCC(=O)O)C(N)=O (stereo not drawn) | –
